These results are taken from PubChem BioAssay AID463077 (The Scripps Research Institute Molecular Screening Center, 2010).

Calls of active or inactive are those of the source.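 The calls were made as follows: active = compounds whose half-inhibition concentration IC50 on CK1 delta kinase is at most 1 µM; inactive = the rest.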

Chain of Casein kinase I isoform delta (Homo sapiens) (P48730 whole entry, looked up, canonical isoform): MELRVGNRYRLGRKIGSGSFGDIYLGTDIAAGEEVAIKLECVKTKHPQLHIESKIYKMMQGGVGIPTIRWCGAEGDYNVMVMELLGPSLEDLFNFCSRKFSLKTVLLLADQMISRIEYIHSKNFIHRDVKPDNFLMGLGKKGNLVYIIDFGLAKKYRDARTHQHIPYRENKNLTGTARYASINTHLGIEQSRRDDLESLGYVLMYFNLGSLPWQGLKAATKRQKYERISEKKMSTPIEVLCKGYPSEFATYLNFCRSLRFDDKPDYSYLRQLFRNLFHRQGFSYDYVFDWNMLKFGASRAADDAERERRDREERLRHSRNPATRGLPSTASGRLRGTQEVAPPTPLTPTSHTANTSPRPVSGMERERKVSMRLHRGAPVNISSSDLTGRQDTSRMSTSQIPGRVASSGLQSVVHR

In this assay the target is Casein kinase I isoform delta (Homo sapiens) (UniProt P48730). Kind of assay: inhibition of casein kinase 1 delta activity – biochemical, radioactive 33P-ATP, purified kinase, powder samples, late-stage follow-up (AID 463077). As to conditions: purified CK1d, 33P-ATP filter-binding, CK1tide. Summed up:
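Test system: Purified human casein kinase 1 delta (CK1d) enzyme | Buffer or medium: pH 7.5 HEPES buffer with 1% DMSO | Dosing: 10-point threefold dilution series from nominal 50 µM top dose | Incubation: Kinase reaction run 120 min at room temperature | Detection: 33P incorporation by filter binding | Evaluation: IC50 from radioactivity ratio versus concentration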
On to `Clc1ccc2nc(CNc3nc(N4CCOCC4)nc4c3ncn4-c3ccsc3)[nH]c2c1`, for which the IC50 is 0.105 µM. With `N#Cc1ccc2nc(CNc3nc(N4CCOCC4)nc4c3ncn4-c3ccsc3)[nH]c2c1`, the IC50 is 0.011 µM.

In the case of `COc1ccc2nc(CNc3nc(N4CCOCC4)nc4c3ncn4-c3ccsc3)[nH]c2c1`, the concentration for half-maximal inhibition (IC50) is 0.017 µM.

With `CC(C)n1cnc2c(NCc3nc4c([N+](=O)[O-])cccc4[nH]3)nc(N3CCOCC3)nc21`, the IC50 was 0.815 µM.

On to `c1ccc2[nH]c(CNc3nc(N4CCOCC4)nc4c3ncn4-c3ccsc3)nc2c1`, for which the IC50 is 0.161 µM.

As to `c1ccc2cc3[nH]c(CNc4nc(N5CCOCC5)nc5c4ncn5-c4ccsc4)nc3cc2c1`, the IC50 was 0.129 µM. Consider `Fc1ccc2nc(CNc3nc(N4CCOCC4)nc4c3ncn4-c3ccsc3)[nH]c2c1`, for which the IC50 is 0.05 µM. To `Cc1ccnc(NC(=O)CCCOc2cc(=O)n(C)c3ccccc23)c1` belongs “inactive”. The result for `FC(F)(F)c1cccc2[nH]c(CNc3nc(N4CCOCC4)nc4c3ncn4-c3ccsc3)nc12` reads 0.128 µM; that for `CCOC(=O)c1cccc2[nH]c(CNc3nc(N4CCOCC4)nc4c3ncn4-c3ccsc3)nc12`, 0.361 µM. Take `FC(F)(F)c1ccc2nc(CNc3nc(N4CCOCC4)nc4c3ncn4-c3ccsc3)[nH]c2c1`: the IC50 is 0.013 µM. The result for `O=[N+]([O-])c1ccc2nc(CNc3nc(N4CCOCC4)nc4c3ncn4-c3ccsc3)[nH]c2c1` reads 0.021 µM; that for `O=[N+]([O-])c1cccc2[nH]c(CNc3nc(N4CCOCC4)nc4c3ncn4-c3ccsc3)nc12`, 0.049 µM.

The IC50 is the midpoint of a concentration-inhibition curve.
